The record followed here is ChEMBL document CHEMBL5532695, “4-Trifluoromethyl bithiazoles as broad-spectrum antimicrobial agents for virus-related bacterial infections or co-infections” (RSC Med Chem, 2024).

In general, EC50 refers to the concentration giving half of the maximal effect. A word on the CC50: it is the concentration that lowers cell viability or growth by half. By IC50 is commonly meant the concentration that inhibits the measured activity by half. Broadly, the MIC is the least concentration at which growth counts as inhibited.

Values after ≈ are worked out from the molar mass of the structure shown. Active and inactive are the calls of the source. The calls are words filed in the database; no cut-off is given here.

The test system of data set [1] is rhinovirus A16. In words: Antiviral activity against 7 times rupintrivir passaged resistance model of Human rhinovirus 16 infected in human HeLa cells assessed as inhibition of viral replication. In kind it is functional, organism-based. The note with it: Rhinovirus A. The method, boiled down: (§1)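 HeLa cells infected with RVA16 and serially passaged under compound, supernatants harvested at extensive CPE (3–6 dpi), clarified and titrated on HeLa; each passage used prior virus at MOI 0.01, drug concentration doubled when possible; after 7 passages RNA sequenced. Antiviral read-out: HeLa at 33 °C, 48 h, VP3 immunostaining with HRP secondary; EC50 from variable-slope sigmoidal fit.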

Data set [2] concerns rhinovirus A16. Briefly: Antiviral activity against 7 times N-(4'-(Trifluoromethyl)-2-((3-(trifluoromethyl)phenyl)amino)-[4,5'-bithiazol]-2'-yl)benzamide passaged resistance model of Human rhinovirus 16 infected in human HeLa cells assessed as inhibition of viral replication. The class given is functional, organism-based. The note with it: Rhinovirus A. The gist of the method: as §1

Data set [3] relates to rhinovirus A16. In words: microbe, parasite or virus in culture. To be noted: Rhinovirus A, HeLa, 48 h.
Data set [4] in a line: Cytotoxicity against human HeLa cells assessed as reduction in cell viability by MTT assay. In kind it is toxicity, cell-based. The method, boiled down:
(§2)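 MTT viability on HeLa or VeroE6 cells, run in parallel with the antiviral assays. CC50 from variable-slope sigmoidal dose–response regression.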

The test system of another data set is Zika virus. In words: microbe, parasite or virus in culture. To be noted: Vero C1008, 72 h.
For data set [5], the system named is Pseudomonas aeruginosa. Briefly: Synergistic antibacterial activity against colistin resistant MDR Pseudomonas aeruginosa SI-270 incubated for 18 to 24 hrs in presence of colistin by broth microdilution method. In kind it is functional. To be noted: time 18-24 hrs. The gist of the method:
(§3)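 Minimum antibacterial concentration (MAC) by broth microdilution in Mueller–Hinton medium with a fixed subinhibitory colistin concentration of 2 μg mL−1 against colistin-resistant Gram-negative clinical isolates; inoculum 5 × 10^4 CFU per well, 35 ± 2 °C; triplicate.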
On the technique in general: In broth dilution the organism is exposed to a series of concentrations in liquid medium.

In data set [6] the target is Phosphatidylinositol 4-kinase beta (Homo sapiens, UniProt Q9UBF8). Briefly: Inhibition of recombinant full length his tagged PI4KB (unknown origin) incubated for 10 mins in presence of ATP by ADP-glo kinase assay. In general terms: ADP-Glo turns the ADP formed in a reaction into a luminescent signal.
For another data set, the system named is enterovirus D68. In words: microbe, parasite or virus in culture. To be noted: Enterovirus D, HeLa, 48 h.
The test system of data set [7] is Escherichia coli. Briefly: Synergistic antibacterial activity against Escherichia coli CCUGT incubated for 18 to 24 hrs in presence of colistin by broth microdilution method. In kind it is functional. The note with it: time 18-24 hrs.
In a further data set the test system is Bacillus subtilis. In words: Antibacterial activity against Bacillus subtilis ATCC 6633 assessed as reduction in microbial growth measured after 18 hrs by CLSI based broth microdilution method. The class given is functional. The gist of the method:
(§4)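 MIC by CLSI broth microdilution in Mueller–Hinton medium, triplicate. Inoculum 5 × 10^4 CFU per well. Compounds taken up in DMSO (50 mg mL−1 stock) and diluted in medium. Read after 18 h at 35 ± 2 °C.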

The subject of data set [8] is Pseudomonas aeruginosa. Briefly: Synergistic antibacterial activity against Pseudomonas aeruginosa ATCC 27853 incubated for 18 to 24 hrs in presence of colistin by broth microdilution method. In kind it is functional. The note with it: time 18-24 hrs.
For the next data set, the system named is Klebsiella pneumoniae. Briefly: Synergistic antibacterial activity against Klebsiella pneumoniae ATCC 13833 incubated for 18 to 24 hrs in presence of colistin by broth microdilution method. The class given is functional. To be noted: time 18-24 hrs.
The subject of the next data set is Enterococcus faecalis. In words: Antibacterial activity against Enterococcus faecalis ATCC 29212 assessed as reduction in microbial growth measured after 18 hrs by CLSI based broth microdilution method. The class given is functional. The gist of the method: as §4
Data set [9] relates to Staphylococcus aureus. In words: Antibacterial activity against Staphylococcus aureus ATCC 25923 assessed as reduction in microbial growth measured after 18 hrs by CLSI based broth microdilution method. The class given is functional. The gist of the method:
as §4

For data set [10], the system named is rhinovirus A16. In words: Antiviral activity against hRVA16 infected in human HeLa cells assessed as effect on RNA intracellular level at 5 uM pretreated for 1 hrs before infection and measured after 1 to 6 hrs post infection by time of addition assay. In kind it is functional, organism-based. To be noted: time 2-7 hrs. The gist of the method: (§5)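 Time of addition: HeLa cells infected with RVA16 at MOI 0.1. Compound at 5 μM added 1 h before, during, or 1, 2, 4 or 6 h after infection. At 24 h, cells lysed and intracellular viral RNA measured by RV-specific qPCR; supernatant titrated on HeLa cells.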

Data set [11] can be described thus: Cytotoxicity against african green monkey Vero E6 cells assessed as reduction in cell viability by MTT assay. The class given is toxicity, cell-based. To be noted: chlorocebus sabaeus, Vero E6 cells (Vero C1008). The gist of the method: as §2
On the technique in general: Formazan colour is commonly taken as a measure of viable cells.

Data set [12] relates to Acinetobacter baumannii. Briefly: Synergistic antibacterial activity against Acinetobacter baumannii ATCC 17978 incubated for 18 to 24 hrs in presence of colistin by broth microdilution method. The class given is functional. To be noted: time 18-24 hrs.
Another data set concerns Streptococcus pyogenes. Briefly: Antibacterial activity against Streptococcus pyogenes ATCC 12344 assessed as reduction in microbial growth measured after 18 hrs by CLSI based broth microdilution method. The class given is functional. The gist of the method: as §4
Data set [13] relates to Acinetobacter baumannii. Briefly: Synergistic antibacterial activity against colistin/carbapenem resistant MDR Acinetobacter baumannii N50 incubated for 18 to 24 hrs in presence of colistin by broth microdilution method. The class given is functional. To be noted: time 18-24 hrs. The method, boiled down: as §3
Data set [14] has as its system Escherichia coli. In words: Synergistic antibacterial activity against colistin resistant mcr-positive Escherichia coli SI-63 incubated for 18 to 24 hrs in presence of colistin by broth microdilution method. The class given is functional. To be noted: time 18-24 hrs. The gist of the method:
as §3

In data set [15] the test system is rhinovirus A16. Briefly: Antiviral activity against hRVA16 infected in human HeLa cells assessed as effect on release of infectious virus at 5 uM measured after 24 hrs post infection by time of addition assay. In kind it is functional, organism-based. The method, boiled down:
as §5

In data set [16] the test system is Staphylococcus aureus. In words: Antibacterial activity against Staphylococcus aureus. The class given is functional.

Chain of Phosphatidylinositol 4-kinase beta (Q9UBF8 whole entry): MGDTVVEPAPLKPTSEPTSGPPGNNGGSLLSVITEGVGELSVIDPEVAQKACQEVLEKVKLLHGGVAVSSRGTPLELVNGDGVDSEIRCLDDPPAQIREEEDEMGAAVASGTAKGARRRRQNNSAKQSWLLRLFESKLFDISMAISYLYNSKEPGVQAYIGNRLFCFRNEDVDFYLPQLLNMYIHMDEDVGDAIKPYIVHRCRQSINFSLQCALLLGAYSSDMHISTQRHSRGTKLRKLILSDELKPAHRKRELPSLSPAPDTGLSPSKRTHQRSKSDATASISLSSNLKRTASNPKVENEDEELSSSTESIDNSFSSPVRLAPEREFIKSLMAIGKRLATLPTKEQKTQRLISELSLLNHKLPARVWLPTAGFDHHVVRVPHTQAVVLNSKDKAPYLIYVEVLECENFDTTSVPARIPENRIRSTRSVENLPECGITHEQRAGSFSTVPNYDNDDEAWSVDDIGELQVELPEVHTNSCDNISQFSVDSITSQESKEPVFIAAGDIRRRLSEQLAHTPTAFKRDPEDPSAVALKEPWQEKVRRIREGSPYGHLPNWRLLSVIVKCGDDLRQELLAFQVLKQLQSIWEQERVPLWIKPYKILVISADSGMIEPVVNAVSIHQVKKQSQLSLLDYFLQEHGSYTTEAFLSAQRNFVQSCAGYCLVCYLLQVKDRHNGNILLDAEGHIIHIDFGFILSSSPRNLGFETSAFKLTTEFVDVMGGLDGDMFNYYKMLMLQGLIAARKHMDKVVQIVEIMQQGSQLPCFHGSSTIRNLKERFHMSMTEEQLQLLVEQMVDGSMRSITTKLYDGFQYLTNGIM

Consider `CCOC(=O)/C=C/[C@H](C[C@@H]1CCNC1=O)NC(=O)[C@@H](CC(=O)[C@@H](NC(=O)c1cc(C)on1)C(C)C)Cc1ccc(F)cc1` [RUPINTRIVIR], for which the EC50 stood at 14 nM in the data set with rhinovirus A16 [1], 5 nM in the data set with rhinovirus A16 [2] and 2 nM in the data set with rhinovirus A16 [3].
Turning to `O=C(Nc1nc(C(F)(F)F)c(-c2csc(Nc3cccc(C(F)(F)F)c3)n2)s1)c1ccccc1`, the CC50 in data set [4] is greater than 50000 nM; in data set [11] it was 35900 nM. The IC50 with Zika virus is 4620 nM; in data set [6], “Not Active”; in the data set with enterovirus D68, 1110 nM; in the data set on rhinovirus A16 [3], 490 nM. Further, the EC50 with rhinovirus A16 [1] was found to be 1040 nM; in the data set with rhinovirus A16 [2], 4320 nM. For the same compound, the MAC is 16 µg/mL with Pseudomonas aeruginosa [5]; 2 µg/mL in the data set with Escherichia coli [7]; greater than 64 µg/mL in the data set with Pseudomonas aeruginosa [8]; 64 µg/mL with Klebsiella pneumoniae; 8 µg/mL in the data set on Acinetobacter baumannii [12]; 0.06 µg/mL in the data set with Acinetobacter baumannii [13]. Also, in the data set with Escherichia coli [14], the MAC came to 1 µg/mL. In addition, the MIC in the data set on Bacillus subtilis, in the data set with Enterococcus faecalis, in the data set on Staphylococcus aureus [9] and in the data set on Streptococcus pyogenes was greater than 32 µg/mL throughout. Further, the outcome in the data set with rhinovirus A16 [10] and in the data set on rhinovirus A16 [15] was Active.
With `CC(C)S(=O)(=O)n1c(N)nc2ccc(/C(=N/O)c3ccccc3)cc21` [ENVIROXIME], the EC50 with rhinovirus A16 [1] was determined as 27 nM; with rhinovirus A16 [2], 27 nM; with rhinovirus A16 [3] it was 49 nM.
In the data set with Staphylococcus aureus [16], `CC(C)(C)C(=O)Nc1nc(C(F)(F)F)c(-c2csc(Nc3cccc(C(=O)O)c3)n2)s1` came in with an MIC of 32 µg/mL (≈ 68 µM).
